Data published in ChEMBL document CHEMBL1157755 (Bioorg Med Chem Lett, 2010).
pEC50: −log10 of the molar value.

Tests used:
Histamine H2 receptor [1] = target: T1, Histamine H2 receptor (Homo sapiens, UniProt P25021); experiment: Agonist activity at GsalphaS-fused human histamine H2 receptor expressed in Sf9 cells by steady-state GTPase assay
Histamine H2 receptor [2] = target: T2, Histamine H2 receptor (Cavia porcellus, UniProt P47747); experiment: Agonist activity at GsalphaS-fused guinea pig histamine H2 receptor expressed in Sf9 cells by steady-state GTPase assay
T2 sequence (P47747 whole entry, the tested form may be a part): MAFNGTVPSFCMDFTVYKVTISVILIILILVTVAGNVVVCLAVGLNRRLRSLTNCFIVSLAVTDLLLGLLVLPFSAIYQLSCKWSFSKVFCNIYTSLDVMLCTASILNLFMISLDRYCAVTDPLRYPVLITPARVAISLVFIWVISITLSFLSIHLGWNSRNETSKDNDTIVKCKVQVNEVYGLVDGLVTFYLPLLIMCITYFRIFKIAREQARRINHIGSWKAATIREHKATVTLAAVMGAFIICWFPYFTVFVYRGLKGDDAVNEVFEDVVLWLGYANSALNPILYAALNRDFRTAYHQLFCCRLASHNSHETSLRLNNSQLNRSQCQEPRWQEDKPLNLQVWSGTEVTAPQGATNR

Histamine H1 receptor [3] = target: T3, Histamine H1 receptor (Homo sapiens, UniProt P35367); experiment: Activity at human recombinant histamine H1 receptor expressed in Sf9 cells coexpressing RGS4 by steady-state GTPase activity assay
T3 sequence (P35367 whole entry, the tested form may be a part): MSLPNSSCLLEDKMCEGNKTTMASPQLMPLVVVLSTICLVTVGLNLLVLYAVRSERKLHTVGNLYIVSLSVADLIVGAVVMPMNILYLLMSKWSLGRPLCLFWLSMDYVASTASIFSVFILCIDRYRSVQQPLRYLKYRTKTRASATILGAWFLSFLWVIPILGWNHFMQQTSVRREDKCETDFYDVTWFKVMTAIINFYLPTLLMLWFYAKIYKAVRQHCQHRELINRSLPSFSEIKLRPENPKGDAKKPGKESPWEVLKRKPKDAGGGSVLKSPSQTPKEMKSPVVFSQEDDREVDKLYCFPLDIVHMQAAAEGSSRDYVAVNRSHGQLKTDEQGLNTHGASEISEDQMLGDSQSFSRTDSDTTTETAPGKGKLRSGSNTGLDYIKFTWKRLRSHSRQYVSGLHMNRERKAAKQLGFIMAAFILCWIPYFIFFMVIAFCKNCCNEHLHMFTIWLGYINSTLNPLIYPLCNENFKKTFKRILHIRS
Outline: (§1)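 Steady-state GTPase activity was measured in Sf9 insect cell membranes. hH1R was co-expressed with RGS4; hH3R with Galphai2, Gbeta1gamma2 and RGS4; and hH4R-GAIP fusion protein with Galphai2 and Gbeta1gamma2. Agonist pEC50 or antagonist pKB was determined. Values are means of two to three experiments, each in duplicate.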

Histamine H2 receptor [4] = target: T2, Histamine H2 receptor; experiment: Agonist activity at histamine H2 receptor in spontaneously beating guinea pig atrium; type: functional, tissue-based, Cardiac atrium
Histamine H4 receptor [5] = target: T4, Histamine H4 receptor (Homo sapiens, UniProt Q9H3N8); experiment: Activity at human recombinant GAIP-fused histamine H4 receptor expressed in Sf9 cells coexpressing Galphai, Gbeta1gamma2 by steady-state GTPase activity assay
Outline: as §1

Histamine H1 receptor [6] = target: T3, Histamine H1 receptor; experiment: Activity at human recombinant histamine H1 receptor expressed in Sf9 cells coexpressing RGS4 by steady-state GTPase activity assay relative to histamine
Outline: as §1, with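 “determined. […]” for “determined.”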

Histamine H4 receptor [7] = target: T4, Histamine H4 receptor; experiment: Activity at human recombinant GAIP-fused histamine H4 receptor expressed in Sf9 cells coexpressing Galphai, Gbeta1gamma2 by steady-state GTPase activity assay relative to histamine
Outline: as §1, with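 “determined. […]” for “determined.”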

[8] = target: Histamine H2 receptor (Cavia porcellus) (UniProt P47747); experiment: Agonist activity at GsalphaS-fused guinea pig histamine H2 receptor expressed in Sf9 cells by steady-state GTPase assay relative to histamine
Sequence of Histamine H2 receptor (Cavia porcellus) (P47747 whole entry, the tested form may be a part): as the sequence (P47747 whole entry, the tested form may be a part) above

[9] = target: Histamine H2 receptor (Cavia porcellus) (UniProt P47747); experiment: Agonist activity at histamine H2 receptor in spontaneously beating guinea pig atrium assessed as increase in heart rate as relative to histamine; type: functional, tissue-based; conditions: Cardiac atrium
Histamine H2 receptor [10] = target: T1, Histamine H2 receptor; experiment: Agonist activity at GsalphaS-fused human histamine H2 receptor expressed in Sf9 cells by steady-state GTPase assay relative to histamine
Histamine H2 receptor [11] = target: T1, Histamine H2 receptor; experiment: Selectivity ratio of EC50 for human histamine H2 to EC50 for guinea pig histamine H2 receptor

T1 sequence (P25021 whole entry, the tested form may be a part): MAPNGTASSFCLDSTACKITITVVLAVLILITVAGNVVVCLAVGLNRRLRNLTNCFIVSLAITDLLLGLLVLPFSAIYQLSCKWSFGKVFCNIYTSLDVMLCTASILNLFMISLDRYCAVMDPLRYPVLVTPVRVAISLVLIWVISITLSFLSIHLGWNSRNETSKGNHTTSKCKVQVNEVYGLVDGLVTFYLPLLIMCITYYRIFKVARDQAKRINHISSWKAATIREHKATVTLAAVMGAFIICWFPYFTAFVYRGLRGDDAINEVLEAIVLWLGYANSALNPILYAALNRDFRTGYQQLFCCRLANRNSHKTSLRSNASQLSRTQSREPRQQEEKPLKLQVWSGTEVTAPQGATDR

| pEC50 (Histamine H2 receptor [1]) | pEC50 (Histamine H2 receptor [2]) | pEC50 (Histamine H1 receptor [3]) | pEC50 (Histamine H2 receptor [4]) | pEC50 (Histamine H4 receptor [5]) | Emax (Histamine H1 receptor [6]) | Emax (Histamine H4 receptor [7]) | Emax [8] | Emax (Histamine H2 receptor [10]) | Ratio EC50 (Histamine H2 receptor [11]) | Structure (SMILES) | Emax [9] |
| --- | --- | --- | --- | --- | --- | --- | --- | --- | --- | --- | --- |
| 8.19 | 8.11 | 7.18 | 7.48 | 8.34 | – | – | – | – | – | C[C@@H](CC(=O)NC(N)=NCCCc1cnc[nH]1)C1CCCCC1 | – |
| 7.73 | 7.72 | 7.05 | 6.99 | 8.08 | – | – | – | – | – | C[C@H](CC(=O)NC(N)=NCCCc1cnc[nH]1)C1CCCCC1 | – |
| – | – | – | – | – | 51% | 59% | 93% | 99% | 0.84 | C[C@@H](CC(=O)NC(=N)NCCCc1c[nH]cn1)C1CCCCC1 | 103% |
| 7.54 | 7.85 | – | 7.04 | – | – | – | – | – | – | Cc1nc(N)sc1CCCN=C(N)NC(=O)C[C@H](C)C1CCCCC1 | – |
| 7.69 | 7.88 | – | 7.24 | – | – | – | – | – | – | Cc1nc(N)sc1CCCN=C(N)NC(=O)C[C@@H](C)C1CCCCC1 | – |
| – | – | – | – | – | 41% | 57% | 90% | 85% | 0.98 | C[C@H](CC(=O)NC(=N)NCCCc1c[nH]cn1)C1CCCCC1 | 82% |
| 7.10 | 7.62 | 6.08 | 7.60 | 8.58 | – | – | – | – | – | C[C@@H](CC(=O)NC(N)=NCCCc1cnc[nH]1)c1ccccc1 | – |

The next lines start with the compound.

| Structure (SMILES) | pEC50 (Histamine H2 receptor [1]) | pEC50 (Histamine H2 receptor [2]) | pEC50 (Histamine H1 receptor [3]) | pEC50 (Histamine H2 receptor [4]) | pEC50 (Histamine H4 receptor [5]) | Emax (Histamine H1 receptor [6]) | Emax (Histamine H4 receptor [7]) | Emax [8] | Emax (Histamine H2 receptor [10]) | Ratio EC50 (Histamine H2 receptor [11]) | Emax [9] |
| --- | --- | --- | --- | --- | --- | --- | --- | --- | --- | --- | --- |
| NCCc1c[nH]cn1 [HISTAMINE] | – | – | – | – | – | 100% | 100% | 100% | 100% | – | 100% |
| Cc1nc(N)sc1CCCNC(=N)NC(=O)C[C@@H](C)c1ccccc1 | – | – | – | – | – | – | – | 86% | 65% | 3.14 | 73% |
| C[C@H](CC(=O)NC(N)=NCCCc1cnc[nH]1)c1ccccc1 | 6.92 | 7.12 | 5.21 | 7.03 | 7.64 | – | – | – | – | – | – |
| C[C@@H](CC(=O)NC(=N)NCCCc1c[nH]cn1)c1ccccc1 | – | – | – | – | – | 53% | 82% | 119% | 107% | 3.32 | 102% |
| Cc1nc(N)sc1CCCNC(=N)NC(=O)CC(C)c1ccccc1 (racemic) | 7.30 | 7.65 | – | 7.31 | – | – | – | 98% | 82% | 2.22 | 89% |
| Cc1nc(N)sc1CCCN=C(N)NC(=O)C[C@@H](C)c1ccccc1 | 7.27 | 7.77 | – | 6.99 | – | – | – | – | – | – | – |
| Cc1nc(N)sc1CCCNC(=N)NC(=O)C[C@@H](C)C1CCCCC1 | – | – | – | – | – | – | – | 80% | 62% | 1.53 | 80% |
| Cc1nc(N)sc1CCCNC(=N)NC(=O)C[C@H](C)c1ccccc1 | 7.55 | 8.11 | – | 7.40 | – | – | – | 99% | 87% | 3.6 | 87% |
| Cc1nc(N)sc1CCCNC(=N)NC(=O)C[C@H](C)C1CCCCC1 | – | – | – | – | – | – | – | 90% | 71% | 2.05 | 78% |
| Cc1nc(N)sc1CCCNC(=N)NC(=O)CC(C)C1CCCCC1 (racemic) | 8.03 | 8.12 | – | 7.16 | – | – | – | 82% | 56% | 1.24 | 74% |
| C[C@H](CC(=O)NC(=N)NCCCc1c[nH]cn1)c1ccccc1 | – | – | – | – | – | 34% | 85% | 101% | 101% | 1.58 | 93% |
